Measurements published in ChEMBL document CHEMBL5303300, “EUbOPEN Chemogenomics Library - Multiplex” (2023).
Where “and” joins values, the source holds several entries; their conditions need not be identical. Equal entries are not always repeated.

System: U2OS
Experiment: Multiplex assay against U2OS
Type: toxicity, cell-based
Conditions: human, number of replicates 2
Method in brief: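 Live cells were stained at seeding with Hoechst33342, BioTracker Green Microtubule Cytoskeleton Dye, MitoTracker Red and Annexin V Alexa Fluor 680. Following compound addition, they were imaged on a CQ1 microscope at 37°C and 5% CO2 and gated by CellPathfinder machine learning into Hoechst high-intensity objects or normal cells, with normal cells split into healthy, pyknosed or fragmented nuclei and pyknosed cells into mitotic or apoptotic. Tubulin, mitochondrial-mass and membrane-permeability phenotypes are per cents of healthy-nucleus cells.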

[1] = 12 h, 1 µM, compound concentration 1 uM
[2] = 12 h, 10 µM, compound concentration 10 uM
[3] = 24 h, 1 µM, compound concentration 1 uM
[4] = 24 h, 10 µM, compound concentration 10 uM
[5] = 48 h, 1 µM, compound concentration 1 uM
[6] = 48 h, 10 µM, compound concentration 10 uM

In the case of `CCN(CC)C/C=C/C(=O)Nc1cc2c(Nc3ccc(F)c(Cl)c3)ncnc2cc1OCC1CC1`, the “Population Apoptotic (%)” value [1] is reported as 100% and 80%, the “Population Healthy Nuclei (%)” value [1] is reported as 61% and 76% and the “Population Hoechst High Intensity Objects (%)” value [1] is reported as 0%. For the same compound, the “Population Membrane Permeable-Phenotype (%)” value [1] was 4% and 13%, the “Population Mitochondria Different-Phenotype (%)” value [1] was 29% and 21% and the “Population Mitotic Cells (%)” value [1] was 0% and 20%. The “Population Normal (%)” value [1] was 100%, the “Population Pyknosed Nuclei (%)” value [1] was 17% and 16% and the “Population Tubulin-Different-Phenotype (%)” value [1] was 58% and 49%. For the same compound, the “Population Apoptotic (%)” value [2] was 80% and 91%, the “Population Fragmented Nuclei (%)” value [2] was 27% and 10% and the “Population Healthy Nuclei (%)” value [2] was 25% and 48%. For the same compound, the “Population Hoechst High Intensity Objects (%)” value [2] was 0% and 1%, the “Population Membrane Permeable-Phenotype (%)” value [2] was 45% and 31% and the “Population Mitochondria Different-Phenotype (%)” value [2] was 45% and 57%. The “Population Mitotic Cells (%)” value [2] was 20% and 8%, the “Population Normal (%)” value [2] was 100% and 98% and the “Population Pyknosed Nuclei (%)” value [2] was 46% and 40%. The “Population Tubulin-Different-Phenotype (%)” value [2] was 90% and 95%, the “Population Apoptotic (%)” value [3] was 88% and 82% and the “Population Healthy Nuclei (%)” value [3] was 58% and 73%. The “Population Hoechst High Intensity Objects (%)” value [3] was 0%, the “Population Membrane Permeable-Phenotype (%)” value [3] was 10% and 15% and the “Population Mitochondria Different-Phenotype (%)” value [3] was 44% and 39%. For the same compound, the “Population Mitotic Cells (%)” value [3] was 11% and 17%, the “Population Normal (%)” value [3] was 100% and 99% and the “Population Pyknosed Nuclei (%)” value [3] was 18% and 23%. For the same compound, the “Population Tubulin-Different-Phenotype (%)” value [3] was 51% and 48%, the “Population Apoptotic (%)” value [4] was 93% and the “Population Healthy Nuclei (%)” value [4] was 11% and 1%. The “Population Hoechst High Intensity Objects (%)” value [4] was 1%, the “Population Mitotic Cells (%)” value [4] was 6% and the “Population Normal (%)” value [4] was 98%. For the same compound, the “Population Pyknosed Nuclei (%)” value [4] was 78% and 56%, the “Population Tubulin-Different-Phenotype (%)” value [4] was 93% and 100% and the “Total Cell Count” value [4] was 133 and 52. The “Population Apoptotic (%)” value [5] was 84% and 98%, the “Population Healthy Nuclei (%)” value [5] was 52% and 71% and the “Population Hoechst High Intensity Objects (%)” value [5] was 1% and 0%. For the same compound, the “Population Membrane Permeable-Phenotype (%)” value [5] was 10% and 12%, the “Population Mitochondria Different-Phenotype (%)” value [5] was 34% and 30% and the “Population Normal (%)” value [5] was 98% and 100%. For the same compound, the “Population Pyknosed Nuclei (%)” value [5] was 23% and 22%, the “Population Tubulin-Different-Phenotype (%)” value [5] was 37% and 42% and the “Population Apoptotic (%)” value [6] was 100% and 98%. The “Population Healthy Nuclei (%)” value [6] was 1% and 7%, the “Population Hoechst High Intensity Objects (%)” value [6] was 0% and the “Population Membrane Permeable-Phenotype (%)” value [6] was 100% and 88%. The “Population Mitochondria Different-Phenotype (%)” value [6] was 100% and 88%, the “Population Mitotic Cells (%)” value [6] was 0% and 1% and the “Population Normal (%)” value [6] was 100% and 99%. For the same compound, the “Population Pyknosed Nuclei (%)” value [6] was 46% and 87%, the “Population Tubulin-Different-Phenotype (%)” value [6] was 100% and the “Total Cell Count” value [6] was 56 and 120.

`NC(=O)c1ccc(-c2nc(-c3ccc4c(c3)OCCO4)c(-c3ccccn3)[nH]2)cc1` was tested, and the “Population Apoptotic (%)” value [1] was 40% and 85%, the “Population Fragmented Nuclei (%)” value [1] was 1% and 4% and the “Population Healthy Nuclei (%)” value [1] was 88% and 86%. The “Population Hoechst High Intensity Objects (%)” value [1] was 1% and 0%, the “Population Membrane Permeable-Phenotype (%)” value [1] was 4% and 1% and the “Population Mitochondria Different-Phenotype (%)” value [1] was 0% and 1%. For the same compound, the “Population Normal (%)” value [1] was 98% and 100%, the “Population Pyknosed Nuclei (%)” value [1] was 9% and the “Population Tubulin-Different-Phenotype (%)” value [1] was 53% and 86%. The “Total Cell Count” value [1] was 54 and 150, the “Population Apoptotic (%)” value [2] was 46% and 33% and the “Population Healthy Nuclei (%)” value [2] was 78% and 63%. The “Population Hoechst High Intensity Objects (%)” value [2] was 0%, the “Population Membrane Permeable-Phenotype (%)” value [2] was 4% and 0% and the “Population Mitochondria Different-Phenotype (%)” value [2] was 3% and 0%. For the same compound, the “Population Mitotic Cells (%)” value [2] was 53% and 66%, the “Population Normal (%)” value [2] was 100% and the “Population Pyknosed Nuclei (%)” value [2] was 14% and 8%. For the same compound, the “Population Tubulin-Different-Phenotype (%)” value [2] was 62% and 39%, the “Population Apoptotic (%)” value [3] was 54% and 64% and the “Population Fragmented Nuclei (%)” value [3] was 2% and 1%. The “Population Healthy Nuclei (%)” value [3] was 84% and 92%, the “Population Hoechst High Intensity Objects (%)” value [3] was 0% and the “Population Membrane Permeable-Phenotype (%)” value [3] was 1%. For the same compound, the “Population Mitochondria Different-Phenotype (%)” value [3] was 0%, the “Population Mitotic Cells (%)” value [3] was 45% and 35% and the “Population Normal (%)” value [3] was 100%. The “Population Pyknosed Nuclei (%)” value [3] was 13% and 6%, the “Population Tubulin-Different-Phenotype (%)” value [3] was 56% and 92% and the “Total Cell Count” value [3] was 84 and 214. For the same compound, the “Population Healthy Nuclei (%)” value [4] was 86% and 65%, the “Population Hoechst High Intensity Objects (%)” value [4] was 0% and the “Population Membrane Permeable-Phenotype (%)” value [4] was 3% and 0%. For the same compound, the “Population Mitochondria Different-Phenotype (%)” value [4] was 4% and 3%, the “Population Normal (%)” value [4] was 99% and 100% and the “Population Pyknosed Nuclei (%)” value [4] was 9% and 2%. The “Population Tubulin-Different-Phenotype (%)” value [4] was 59% and 48%, the “Population Apoptotic (%)” value [5] was 52% and 74% and the “Population Fragmented Nuclei (%)” value [5] was 6% and 3%. For the same compound, the “Population Healthy Nuclei (%)” value [5] was 82% and 90%, the “Population Hoechst High Intensity Objects (%)” value [5] was 0% and the “Population Membrane Permeable-Phenotype (%)” value [5] was 0% and 1%. For the same compound, the “Population Mitochondria Different-Phenotype (%)” value [5] was 0%, the “Population Mitotic Cells (%)” value [5] was 47% and 25% and the “Population Normal (%)” value [5] was 100%. The “Population Pyknosed Nuclei (%)” value [5] was 10% and 6%, the “Population Tubulin-Different-Phenotype (%)” value [5] was 62% and 95% and the “Population Apoptotic (%)” value [6] was 77% and 78%. The “Population Fragmented Nuclei (%)” value [6] was 21% and 7%, the “Population Healthy Nuclei (%)” value [6] was 66% and 78% and the “Population Hoechst High Intensity Objects (%)” value [6] was 0%. The “Population Membrane Permeable-Phenotype (%)” value [6] was 8% and 3%, the “Population Mitochondria Different-Phenotype (%)” value [6] was 4% and 2% and the “Population Mitotic Cells (%)” value [6] was 22% and 21%. The “Population Normal (%)” value [6] was 100%, the “Population Pyknosed Nuclei (%)” value [6] was 12% and 14% and the “Population Tubulin-Different-Phenotype (%)” value [6] was 61% and 67%.
